ChEMBL document CHEMBL5338743, “Identification of a Selective SCoR2 Inhibitor That Protects Against Acute Kidney Injury” (J Med Chem, 2023)
Active and inactive are the calls of the source. No cut-off for these calls is given here.

T1: Aldo-keto reductase family 1 member A1 (Homo sapiens, UniProt P14550)
T1 sequence (P14550 whole entry): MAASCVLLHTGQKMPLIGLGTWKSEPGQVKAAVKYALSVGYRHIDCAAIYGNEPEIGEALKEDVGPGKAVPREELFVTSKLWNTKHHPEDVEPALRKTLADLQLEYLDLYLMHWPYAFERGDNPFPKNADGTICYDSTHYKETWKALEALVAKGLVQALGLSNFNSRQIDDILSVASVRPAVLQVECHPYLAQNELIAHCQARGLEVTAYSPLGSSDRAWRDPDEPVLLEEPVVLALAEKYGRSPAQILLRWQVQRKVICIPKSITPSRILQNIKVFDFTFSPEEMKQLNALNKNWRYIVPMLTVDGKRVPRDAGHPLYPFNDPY

B1: Aldo-keto reductase family 1 member A1 (Homo sapiens), P14550 (protein)
chain: MAASCVLLHTGQKMPLIGLGTWKSEPGQVKAAVKYALSVGYRHIDCAAIYGNEPEIGEALKEDVGPGKAVPREELFVTSKLWNTKHHPEDVEPALRKTLADLQLEYLDLYLMHWPYAFERGDNPFPKNADGTICYDSTHYKETWKALEALVAKGLVQALGLSNFNSRQIDDILSVASVRPAVLQVECHPYLAQNELIAHCQARGLEVTAYSPLGSSDRAWRDPDEPVLLEEPVVLALAEKYGRSPAQILLRWQVQRKVICIPKSITPSRILQNIKVFDFTFSPEEMKQLNALNKNWRYIVPMLTVDGKRVPRDAGHPLYPFNDPY

How the values were obtained:
[1] = target: T2, Aldo-keto reductase family 1 member B1 (Homo sapiens, UniProt P15121); assay: Inhibition of C-terminal 6His-tagged human recombinant AKR1B1 expressed in Escherichia coli BL21-CodonPlus competent cells using methyl glyoxylate as substrate incubated for 2 mins in presence of NADPH
How it was run: (§1)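 Purified enzyme at 200 nM (SCoR2 with 100 μM SNO-CoA; AKR1B1 with 100 μM methylglyoxylate) in 50 mM phosphate pH 7.0 with serial inhibitor dilutions; started with 100 μM NADPH, 2 min. Rate from 340 nm decrease, normalized to 20 nM protein activity; IC50 fitted, n=3. Selectivity taken as AKR1B1/SCoR2 IC50 ratio.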

[2] = target: T1, Aldo-keto reductase family 1 member A1; assay: Inhibition of C-terminal 6His-tagged human recombinant SCoR2 AKR1A1 expressed in Escherichia coli BL21-CodonPlus competent cells using SNO-CoA as substrate incubated for 2 mins in presence of NADPH; how it was run: as §1
[3] = species on record: Homo sapiens; assay: Selectivity index, ratio of IC50 for inhibition of human recombinant AKR1B1 expressed in Escherichia coli BL21-CodonPlus competent cells to IC50 for inhibition of human recombinant SCoR2 expressed in Escherichia coli BL21-CodonPlus competent cells; how it was run: as §1
[4] = system: Mus musculus; assay: Protection against ischemia/reperfusion induced acute kidney injury in mouse assessed as reduction in blood urea nitrogen level at 20 mg/kg, ip pretreated for 18 hrs followed by kidney injury surgery and measured after 24 hrs; assay type: functional, organism-based; details: time 42.0 hrs
How it was run: (§2)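 Male mice (9–11 weeks, 25–28 g) given i.p. dose 18 h before ischemia–reperfusion AKI surgery under isoflurane; serum taken 24 h after reperfusion. Creatinine and BUN measured by a clinical laboratory; DMSO-treated controls.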

[5] = system: Mus musculus; assay: Protection against ischemia/reperfusion induced acute kidney injury in mouse assessed as reduction in serum creatinine level at 20 mg/kg, ip pretreated for 18 hrs followed by kidney injury surgery and measured after 24 hrs; assay type: functional, organism-based; details: time 42.0 hrs; how it was run: as §2
[6] = In vivo inhibition of SCoR2 in mouse assessed as reduction in SNO-CoA metabolic activity in kidneys at 20 mg/kg body weight, ip administered as single dose into lower right quadrant of abdomen measured after 18 hrs relative to control; assay type: functional
How it was run: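 Single i.p. injection into the mouse abdomen, DMSO vehicle; organs collected 18 h later. Tissues homogenized in 50 mM phosphate pH 7.0, 150 mM NaCl, EDTA/DTPA, then clarified; lysate started reactions with 200 μM SNO-CoA and 100 μM NADPH, 2 min, NADPH loss monitored, in triplicate. Compared with vehicle and SCoR2−/− kidneys.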

[7] = system: Mus musculus; assay: In vivo inhibition of SCoR2 in ischemia/reperfusion induced acute kidney injury mouse model assessed as reduction in SNO-CoA metabolic activity in kidneys at 125 mg/kg, ip administered for 3 to 12 weeks; assay type: functional, organism-based; details: time 3-12 weeks
[8] = target: T2, Aldo-keto reductase family 1 member B1; assay: Inhibition of C-terminal 6His-tagged human recombinant AKR1B1 expressed in Escherichia coli BL21-CodonPlus competent cells using DL-glyceraldehyde as substrate
How it was run: (§3)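 Recombinant human His-tagged enzyme (20 nM) with 3 mM DL-glyceraldehyde in 50 mM phosphate pH 7.0, varying inhibitor from DMSO stocks; started with 100 μM NADPH, 2 min. NADPH consumption followed spectrophotometrically, slope used to fit IC50.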

[9] = target: T1, Aldo-keto reductase family 1 member A1; assay: Inhibition of C-terminal 6His-tagged human recombinant SCoR2 AKR1A1 expressed in Escherichia coli BL21-CodonPlus competent cells using DL-glyceraldehyde as substrate; how it was run: as §3
[10] = system: Mus musculus; assay: Protection against ischemia/reperfusion induced acute kidney injury in mouse assessed as reduction in serum creatinine level at 125 mg/kg, ip administered for 3 to 12 weeks; assay type: functional, organism-based; details: time 3-12 weeks
[11] = system: Mus musculus; assay: Protection against ischemia/reperfusion induced acute kidney injury in mouse assessed as reduction in blood urea nitrogen level at 125 mg/kg, ip administered for 3 to 12 weeks; assay type: functional, organism-based; details: time 3-12 weeks
[12] = system: Mus musculus; assay: In vivo inhibition of SCoR2 in ischemia/reperfusion induced acute kidney injury mouse model assessed as reduction in SNO-CoA metabolic activity in kidneys at 20 mg/kg, ip pretreated for 18 hrs followed by kidney injury surgery and measured after 24 hrs; assay type: functional, organism-based; details: time 42.0 hrs
How it was run: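 Male mice (9–11 weeks, 25–28 g) dosed i.p. 18 h before renal ischemia–reperfusion surgery under isoflurane; kidneys taken 24 h after reperfusion. Kidney lysate SNO-CoA reductase activity measured with 200 μM SNO-CoA, 100 μM NADPH, 2 min, triplicate assays; DMSO-treated controls.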

[13] = compound: O=C1NC(=O)C2(N1)c1ccccc1-c1ccc(C3CC3)cc12; assay: Uncompetitive inhibition of C-terminal 6His-tagged human recombinant SCoR2 AKR1A1 expressed in Escherichia coli BL21-CodonPlus competent cells using varying concentrations of SNO-CoA as substrate assessed as Vmax at 400 nM by Michaelis-Menten analysis (reference value: 23 umol.min)
[14] = compound: O=C1NC(=O)C2(N1)c1ccccc1-c1ccc(C3CC3)cc12; assay: Uncompetitive inhibition of C-terminal 6His-tagged human recombinant SCoR2 AKR1A1 expressed in Escherichia coli BL21-CodonPlus competent cells using varying concentrations of SNO-CoA as substrate assessed as Vmax at 100 nM by Michaelis-Menten analysis (reference value: 23 umol.min)
[15] = compound: O=C1NC(=O)C2(N1)c1ccccc1-c1ccc(C3CC3)cc12; assay: Uncompetitive inhibition of C-terminal 6His-tagged human recombinant SCoR2 AKR1A1 expressed in Escherichia coli BL21-CodonPlus competent cells using varying concentrations of SNO-CoA as substrate assessed as Km at 100 nM by Michaelis-Menten analysis (reference value: 254 uM)
[16] = compound: O=C1NC(=O)C2(N1)c1ccccc1-c1ccc(C3CC3)cc12; assay: Uncompetitive inhibition of C-terminal 6His-tagged human recombinant SCoR2 AKR1A1 expressed in Escherichia coli BL21-CodonPlus competent cells using varying concentrations of SNO-CoA as substrate assessed as Km at 400 nM by Michaelis-Menten analysis (reference value: 254 uM)

Molecule | IC50 [1] | IC50 [2] | Ratio IC50 [3] | further results
O=C(O)Cc1c(O)c(F)cc2c1-c1ccc(F)cc1C21NC(=O)NC1=O (stereo in doubt; 47-2) [listing 1 of 2 here] | 32 nM | 48 nM |  | 
O=C(O)COc1ccc2c(c1)-c1ccc(F)cc1C21NC(=O)NC1=O (stereo not given) | 53 nM | 42 nM | 1.3 | 
O=C1NC(=O)C2(N1)c1cc(F)ccc1-c1ccc(F)cc12 | 46 nM | 57 nM | 0.81 | Activity [4]: inactive; Activity [5]: inactive; inhibition in vivo at 20 mg/kg [6]: 80%; inhibition [7]: Active; IC50 [8]: 27 nM; IC50 [9]: 45 nM; Activity [10]: inactive; Activity [11]: inactive; inhibition [12]: Active
O=C1NC(=O)C2(N1)c1ccc(OCC(=O)N3CCC3)cc1-c1ccc(F)cc12 (stereo not given) | 19 nM | 80 nM | 0.24 | 
O=C1NC(=O)C2(N1)c1cc(F)ccc1-c1ccc(C3CC3)cc12 (stereo not given) | 212 nM | 122 nM | 1.7 | 
O=C1NC(=O)C2(N1)c1cc(F)ccc1-c1cc(OC3COC3)c(F)cc12 (stereo not given) | 14 nM | 29 nM | 0.48 | 
O=C(O)Cc1cc(F)cc2c1-c1ccc(F)cc1C21NC(=O)NC1=O (stereo in doubt; 49-2) |  |  | 0.26 | 
O=C1NC(=O)C2(N1)c1cc(F)ccc1-c1c(OCC(=O)N3CCC3)cc(F)cc12 (stereo not given) | 18 nM | 59 nM | 0.31 | 
O=C1NC(=O)C2(N1)c1cc(F)ccc1-c1ccc(Br)cc12 (stereo not given) | 22 nM | 51 nM | 0.43 | 
O=C(O)Cc1c(O)c(F)cc2c1-c1ccc(F)cc1C21NC(=O)NC1=O (stereo in doubt; 47-2) [listing 2 of 2 here] |  |  | 0.67 | 
O=C1NC(=O)C2(N1)c1cc(F)ccc1-c1ccc(C3CCC3)cc12 (stereo in doubt; 17-2) |  |  | 0.66 | 
O=C1NC(=O)C2(N1)c1cc(F)ccc1-c1ccc(C3CCC3)cc12 (stereo in doubt; 17-1) |  |  | 1.7 | 
O=C(O)COc1cc2c(cc1F)C1(NC(=O)NC1=O)c1cc(F)ccc1-2 (stereo in doubt; 48-2) [listing 1 of 2 here] |  |  | 0.27 | 
O=C1NC(=O)C2(N1)c1cc(F)ccc1-c1cc(C3CC3)c(F)cc12 (stereo not given) | 15 nM | 72 nM | 0.21 | 
O=C1NC(=O)C2(N1)c1ccccc1-c1c(F)cccc12 (stereo not given) | 52 nM | 82 nM | 0.63 | 
O=C1NC(=O)C2(N1)c1cc(Cl)ccc1-c1ccc(Cl)cc12 | 56 nM | 127 nM | 0.44 | 
CC(/C=C1\SC(=S)N(CC(=O)O)C1=O)=C\c1ccccc1 |  |  |  | IC50 [9]: 325 nM
O=C(O)COc1cc2c(cc1F)C1(NC(=O)NC1=O)c1cc(F)ccc1-2 (stereo in doubt; 48-2) [listing 2 of 2 here] | 22 nM | 82 nM |  | 
O=C1NC(=O)C2(N1)c1cc(F)ccc1-c1c(-c3cn(C4CCCC4)nn3)cc(F)cc12 (stereo not given) | 11 nM | 66 nM | 0.17 | 
O=C1NC(=O)C2(N1)c1cc(F)ccc1-c1c(F)cccc12 (stereo not given) | 16 nM | 67 nM | 0.24 | 
O=C(O)Cc1c(O)c(F)cc2c1-c1ccc(F)cc1C21NC(=O)NC1=O (stereo in doubt; 47-1) [listing 1 of 2 here] | 42 nM | 25 nM |  | 
O=C(O)COc1cc2c(cc1F)C1(NC(=O)NC1=O)c1cc(F)ccc1-2 (stereo in doubt; 48-1) [listing 1 of 2 here] |  |  | 0.43 | 
O=C(O)Cc1cc(F)cc2c1-c1ccc(F)cc1C21NC(=O)NC1=O (stereo in doubt; 49-1) |  |  | 0.53 | 
O=C1NC(=O)C2(N1)c1ccccc1-c1ccc(Cl)cc12 (stereo not given) | 16 nM | 53 nM | 0.3 | 
COc1ccc2c(c1)-c1ccc(F)cc1C21NC(=O)NC1=O (stereo not given) | 16 nM | 68 nM | 0.24 | 
O=C(O)Cc1c(O)c(F)cc2c1-c1ccc(F)cc1C21NC(=O)NC1=O (stereo in doubt; 47-1) [listing 2 of 2 here] |  |  | 1.7 | 
O=C(O)COc1cc2c(cc1F)C1(NC(=O)NC1=O)c1cc(F)ccc1-2 (stereo in doubt; 48-1) [listing 2 of 2 here] | 27 nM | 63 nM |  | 
O=C1NC(=O)C2(N1)c1ccc(OCCO)cc1-c1ccc(F)cc12 (stereo not given) | 13 nM | 74 nM | 0.18 | 
B1 |  |  |  | Vmax [13]: 4.5 µmol·min; Vmax [14]: 13 µmol·min; Km [15]: 199 µM; Km [16]: 98 µM
